The source made the active and inactive calls. The calls are words filed in the database; no cut-off is given here.
What was measured:
[1] = target: T1, NAD-dependent protein deacetylase sirtuin-3, mitochondrial (Homo sapiens) (UniProt Q9NTG7); test: Activation of N-terminal his-tagged human SIRT3 (114 to 380 residues) deacylation activity expressed in Escherichia coli at 10 uM using ACS2-acK642 as substrate in presence of NAD+ by NADH oxidation-coupled enzymatic assay; settings: filed as activator
T1 sequence (whole entry): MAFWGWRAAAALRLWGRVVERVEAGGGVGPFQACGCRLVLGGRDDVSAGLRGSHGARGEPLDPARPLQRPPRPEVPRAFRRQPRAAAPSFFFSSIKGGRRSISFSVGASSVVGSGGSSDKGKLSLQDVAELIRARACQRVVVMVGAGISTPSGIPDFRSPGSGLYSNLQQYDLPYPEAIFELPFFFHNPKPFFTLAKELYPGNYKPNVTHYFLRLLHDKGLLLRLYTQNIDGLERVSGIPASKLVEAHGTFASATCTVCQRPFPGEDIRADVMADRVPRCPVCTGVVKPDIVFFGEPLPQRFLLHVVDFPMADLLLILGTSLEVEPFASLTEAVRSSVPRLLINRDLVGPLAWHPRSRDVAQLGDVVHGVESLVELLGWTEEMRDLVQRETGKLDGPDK
Outline: (§1)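 Coupled PncA/GDH deacylation assay following NADPH oxidation to NADP+. 1.5 μM sirtuin, 50 μM substrate peptide, 100 μM NAD+, compound at 10 μM, 5% final DMSO. Isoform-specific physiological substrates: p53-acK381 (SIRT1), […] (SIRT2), ACS2-acK642 (SIRT3), CPS1-succK537 (SIRT5). Sirtuins expressed in E. coli, Ni-NTA purified, tag cleaved, then size-exclusion chromatography.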

[2] = target: T1, NAD-dependent protein deacetylase sirtuin-3, mitochondrial (Homo sapiens); test: Activation of N-terminal his-tagged human SIRT3 (114 to 380 residues) deacylation activity expressed in Escherichia coli at 100 uM using ACS2-acK642 as substrate in presence of NAD+ by NADH oxidation-coupled enzymatic assay
Outline: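 Coupled PncA/GDH deacylation assay following NADPH oxidation to NADP+. 1.5 μM SIRT3 (E. coli-expressed, tag removed) with 50 μM ACS2-acK642 peptide and 100 μM NAD+, compound at 100 μM, 5% final DMSO.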

[3] = target: T2, NAD-dependent protein deacetylase sirtuin-3, mitochondrial (Homo sapiens, UniProt Q9NTG7); test: Binding affinity to N-terminal his-tagged human SIRT3 (114 to 380 residues) assessed as dissociation constant by SPR analysis
T2 sequence (Q9NTG7 whole entry): T1 sequence (whole entry)
Outline: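 SPR with SIRT3 amine-coupled to the chip (sodium acetate pH 4.0; 1500–4000 RU). Analytes diluted to 200 μM in HBSP (20 mM Hepes, 150 mM NaCl, 0.005% P20; 2% DMSO), injected at 5, 10, 20, 40, 80 μM at 30 μL/min. Dissociation after 180 s. Reference chip lacked ligand. Apparent KD by Scatchard analysis. Run twice.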

MDA-MB-231 [4] = test: Downregulation of EPAS-1 expression in human MDA-MB-231 cells at 1 uM incubated for 48 hrs under hypoxia condition by Western blot analysis; format: functional, cell-based
MDA-MB-231 [5] = test: Downregulation of HIF1alpha expression in human MDA-MB-231 cells at 1 uM incubated for 48 hrs under hypoxia condition by Western blot analysis; format: functional, cell-based
MDA-MB-231 [6] = test: Downregulation of CA-IX expression in human MDA-MB-231 cells at 1 uM incubated for 48 hrs under hypoxia condition by Western blot analysis; format: functional, cell-based
CAL-62 [7] = test: Downregulation of CA-IX expression in human CAL-62 cells at 1 uM incubated for 48 hrs under hypoxia condition by Western blot analysis; format: functional, cell-based
CAL-62 [8] = test: Downregulation of EPAS-1 expression in human CAL-62 cells at 1 uM incubated for 48 hrs under hypoxia condition by Western blot analysis; format: functional, cell-based
CAL-62 [9] = test: Downregulation of HIF1alpha expression in human CAL-62 cells at 1 uM incubated for 48 hrs under hypoxia condition by Western blot analysis; format: functional, cell-based
[10] = target: T3, NAD-dependent protein deacetylase sirtuin-2 (Homo sapiens) (UniProt Q8IXJ6); test: Activation of N-terminal his-tagged human SIRT2 (43 to 356 residues) expressed in Escherichia coli at 10 uM using p53-acK381 as substrate in presence of NAD+ by NADH oxidation-coupled enzymatic assay
T3 sequence (whole entry): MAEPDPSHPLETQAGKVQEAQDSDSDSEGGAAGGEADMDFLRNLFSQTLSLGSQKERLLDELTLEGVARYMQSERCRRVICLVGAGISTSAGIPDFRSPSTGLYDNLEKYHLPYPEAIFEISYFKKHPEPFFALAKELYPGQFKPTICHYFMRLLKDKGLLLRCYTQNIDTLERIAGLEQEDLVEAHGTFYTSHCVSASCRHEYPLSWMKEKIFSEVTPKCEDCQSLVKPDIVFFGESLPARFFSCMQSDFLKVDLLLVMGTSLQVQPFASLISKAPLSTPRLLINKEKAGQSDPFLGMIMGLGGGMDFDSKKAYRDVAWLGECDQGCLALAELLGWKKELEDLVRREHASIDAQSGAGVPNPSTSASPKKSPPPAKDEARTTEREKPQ

CAL-62 [11] = test: Anticancer activity against human CAL-62 cells assessed as reduction in cell viability at 50 uM incubated for 24 to 48 hrs under hypoxia condition by trypan blue exclusion assay; format: functional, cell-based; settings: time 24-48 hrs, TDE = time-dependent effect
Outline: (§2)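 CAL-62 cells in RPMI 1640 with 10% FBS, treated with 50 μM compound (DMSO) for 24 and 48 h. Hypoxia induced with 200 μM CoCl2, kept in the medium during treatment. Viable cells counted by 0.4% trypan blue staining on a hemocytometer.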

[12] = target: T1, NAD-dependent protein deacetylase sirtuin-3, mitochondrial (Homo sapiens); test: Activation of human SIRT3 overexpressing in human MDA-MB-231 cells assessed as increase in GDH activity at 50 uM incubated for 4 hrs by absorbance assay; format: cell-based
Outline: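 MDA-MB-231 cells exposed 4 h to 50 μM compound. 10^6 cells lysed in GDH assay buffer for 10 min on ice. Supernatant mixed with developer and glutamate, incubated 3 min at 37 °C, absorbance read at 450 nm with buffer blank subtracted. SIRT3-overexpressing MDA-MB-231 cells served as reference.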

CAL-62 [13] = test: Downregulation of CA-IX expression in human CAL-62 cells at 50 uM incubated for 48 hrs under hypoxia condition by Western blot analysis; format: functional, cell-based
Outline: (§3)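 CAL-62 or MDA-MB-231 cells made hypoxic with 200 μM CoCl2 for 24 h, then treated with 50 μM compound for 48 h with CoCl2 retained. Lysates (15 or 50 μg protein) immunoblotted for HIF-1α, EPAS-1 or CA-IX with ACTB, ECL detection. 3-TYP (1 μM) as control.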

[14] = target: NAD-dependent protein deacylase sirtuin-5, mitochondrial (Homo sapiens) (UniProt Q9NXA8); test: Activation of N-terminal his-tagged human SIRT5 (34 to 302 residues) expressed in Escherichia coli at 10 uM using p53-acK381 as substrate in presence of NAD+ by NADH oxidation-coupled enzymatic assay
CAL-62 [15] = test: Inhibition of clonogenicity in human CAL-62 cells at 50 uM incubated for 24 to 48 hrs under normoxia condition by crystal violet staining based assay; format: functional; settings: time 24-48 hrs
Outline: (§4)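 CAL-62 cells at 80–90% confluence treated with 50 μM compound for 24 or 48 h, in normoxia or with 200 μM CoCl2 (hypoxia). 500 cells replated per 100 mm dish and grown about 7 days. Colonies fixed in 4% formaldehyde, stained with 0.5% crystal violet, and counted.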

[16] = target: T4, NAD-dependent protein deacetylase sirtuin-1 (Homo sapiens) (UniProt Q96EB6); test: Activation of N-terminal his-tagged human SIRT1 expressed in Escherichia coli at 10 uM using p53-acK381 as substrate in presence of NAD+ by NADH oxidation-coupled enzymatic assay; outline: as §1
T4 sequence (whole entry): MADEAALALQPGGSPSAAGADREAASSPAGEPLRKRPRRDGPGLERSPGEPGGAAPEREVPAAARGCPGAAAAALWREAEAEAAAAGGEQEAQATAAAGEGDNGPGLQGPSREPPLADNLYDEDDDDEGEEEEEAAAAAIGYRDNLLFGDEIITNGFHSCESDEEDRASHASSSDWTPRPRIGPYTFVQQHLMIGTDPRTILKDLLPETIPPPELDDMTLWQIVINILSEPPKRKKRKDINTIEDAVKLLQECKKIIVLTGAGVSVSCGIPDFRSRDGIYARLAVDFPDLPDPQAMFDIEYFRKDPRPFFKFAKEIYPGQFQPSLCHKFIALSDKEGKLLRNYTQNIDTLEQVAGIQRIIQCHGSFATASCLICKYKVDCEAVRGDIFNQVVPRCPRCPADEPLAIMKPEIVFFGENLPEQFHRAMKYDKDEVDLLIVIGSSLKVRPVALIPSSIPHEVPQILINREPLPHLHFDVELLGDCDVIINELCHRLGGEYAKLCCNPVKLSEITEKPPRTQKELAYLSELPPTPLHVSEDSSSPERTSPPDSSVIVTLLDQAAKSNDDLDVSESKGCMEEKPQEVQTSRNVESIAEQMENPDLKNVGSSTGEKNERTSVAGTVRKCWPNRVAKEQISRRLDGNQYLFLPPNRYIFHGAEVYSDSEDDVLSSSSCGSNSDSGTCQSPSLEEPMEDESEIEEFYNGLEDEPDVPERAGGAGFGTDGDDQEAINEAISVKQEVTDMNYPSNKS

CAL-62 [17] = test: Anticancer activity against human CAL-62 cells assessed as reduction in cell viability at 50 uM incubated for 24 to 48 hrs under normoxia condition by trypan blue exclusion assay; format: functional, cell-based; settings: time 24-48 hrs, TDE = time-dependent effect; outline: as §2
CAL-62 [18] = test: Downregulation of HIF1alpha expression in human CAL-62 cells at 50 uM incubated for 48 hrs under hypoxia condition by Western blot analysis; format: functional, cell-based; outline: as §3
CAL-62 [19] = test: Inhibition of clonogenicity in human CAL-62 cells at 50 uM incubated for 24 to 48 hrs under hypoxia condition by crystal violet staining based assay; format: functional; settings: time 24-48 hrs; outline: as §4

NAD-dependent protein deacylase sirtuin-5, mitochondrial (Homo sapiens), sequence (Q9NXA8 37-310 limits assumed): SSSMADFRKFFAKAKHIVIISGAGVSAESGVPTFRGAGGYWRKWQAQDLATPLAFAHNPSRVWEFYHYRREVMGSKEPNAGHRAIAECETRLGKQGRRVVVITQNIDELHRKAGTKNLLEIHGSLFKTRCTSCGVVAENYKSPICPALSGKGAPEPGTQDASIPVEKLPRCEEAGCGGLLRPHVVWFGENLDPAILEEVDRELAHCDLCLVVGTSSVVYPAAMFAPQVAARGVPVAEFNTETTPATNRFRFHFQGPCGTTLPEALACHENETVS

Compound	Activity [1] [%]	Activity ([2]; filed as activator)	other results
CCOC(=O)C1=CN(C(=O)c2ccc(F)cc2)C=C(C(=O)OCC)C1c1ccccc1	120	142%	–
CCOC(=O)C1=CN(C(=O)c2ccccc2)C=C(C(=O)OCC)C1c1ccccc1	157	188%	–
CCOC(=O)C1=CN(C(=O)c2ccsc2)C=C(C(=O)OCC)C1c1ccccc1	120	–	Activity [2]: inactive
CCOC(=O)C1=CN(C(=O)c2cccc([N+](=O)[O-])c2)C=C(C(=O)OCC)C1c1ccccc1	120	–	–
CCOC(=O)C1=CN(C(=O)c2ccc(Cl)cc2)C=C(C(=O)OCC)C1c1ccccc1	120	237%	Kd [3]: 74 µM
CCOC(=O)C1=CN(C(=O)c2cccs2)C=C(C(=O)OCC)C1c1ccccc1	120	–	–
CCOC(=O)C1=CN(C(=O)Cc2ccccc2)C=C(C(=O)OCC)C1c1ccccc1	176	Active	–
c1cncc(-c2cnn[nH]2)c1	–	–	Activity (MDA-MB-231 [4]): inactive; Activity (MDA-MB-231 [5]): inactive; Activity (MDA-MB-231 [6]): inactive; Activity (CAL-62 [7]): inactive; Activity (CAL-62 [8]): inactive; Activity (CAL-62 [9]): inactive
CCOC(=O)C1=CN(C(=O)c2cccc(OC)c2)C=C(C(=O)OCC)C1c1ccccc1	–	217%	Activity [10]: inactive; Activity (CAL-62 [11]): Tde; Activity ([12]; filed as activator): Active; Activity (CAL-62 [13]): Active; Activity [14]: inactive; inhibition at 50 µM (CAL-62 [15]): 53%; Kd [3]: 78 µM; Activity [16]: inactive; Activity (CAL-62 [17]): Tde; Activity (CAL-62 [18]): Active; inhibition at 50 µM (CAL-62 [19]): 53%
CCOC(=O)C1=CN(C(=O)c2cccc(F)c2)C=C(C(=O)OCC)C1c1ccccc1	120	196%	–
CCOC(=O)C1=CN(C(=O)c2ccc([N+](=O)[O-])cc2)C=C(C(=O)OCC)C1c1ccccc1	120	–	–
CCOC(=O)C1=CN(C(=O)c2ccco2)C=C(C(=O)OCC)C1c1ccccc1	120	–	–
CCOC(=O)C1=CN(C(=O)c2ccc(Br)cc2)C=C(C(=O)OCC)C1c1ccccc1	120	184%	–
CCOC(=O)C1=CN(C(=O)C2CCCCC2)C=C(C(=O)OCC)C1c1ccccc1	120	Active	–
CCOC(=O)C1=CN(C(=O)c2ccc(C#N)cc2)C=C(C(=O)OCC)C1c1ccccc1	120	–	–
CCOC(=O)C1=CN(C(=O)c2cccc(Br)c2)C=C(C(=O)OCC)C1c1ccccc1	120	214%	–
CCOC(=O)C1=CN(C(=O)c2cccc(Cl)c2)C=C(C(=O)OCC)C1c1ccccc1	120	204%	–
CCOC(=O)C1=CN(C(=O)c2ccc(OC)cc2)C=C(C(=O)OCC)C1c1ccccc1	120	–	Activity (CAL-62 [11]): Tde; Activity [12]: inactive; Activity (CAL-62 [13]): Active; Kd [3]: 72 µM; Activity (CAL-62 [17]): Tde
CCOC(=O)C1=CN(C(=O)c2cc(OC)c(OC)c(OC)c2)C=C(C(=O)OCC)C1c1ccccc1	128	269%	Activity ([12]; filed as activator): 175%
